Legend:
Histamine H4 receptor [1] = target: T1, Histamine H4 receptor (Homo sapiens, UniProt Q9H3N8); assay: Displacement of [3H]histamine from human histamine H4 receptor
Histamine H4 receptor [2] = target: T1, Histamine H4 receptor; assay: Agonist activity at human histamine H4 receptor expressed in human SK-N-MC cells assessed as effect on forskolin-induced cAMP accumulation after 6 hrs; format: functional, cell-based
Procedure, shortened: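 SK-N-MC cells with CRE-driven β-galactosidase reporter. Compound added to medium for 10 min at room temperature, then forskolin (5 µM final), 6 h at 37 °C. Chlorophenol red β-D-galactopyranoside substrate read at A570. α set against histamine (full agonist) = 1.0.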

Histamine H4 receptor [3] = target: T1, Histamine H4 receptor; assay: Antagonist activity at human histamine H4 receptor expressed in human SK-N-MC cells assessed as inhibition of forskolin-stimulated cAMP accumulation after 6 hrs; format: functional, cell-based; settings: read-out: pA2 (converted)
Procedure, shortened: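 pA2 format on SK-N-MC cells carrying a CRE-controlled β-galactosidase reporter. Cells were preincubated with compound for 10 min, then with histamine agonist for 10 min, then forskolin was added, followed by 6 h at 37 °C. Lysis used phosphate/Mg/Mn buffer at pH 8 with Triton X-100 and β-mercaptoethanol. Chlorophenol red β-D-galactopyranoside turnover was read at 570 nm.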

Histamine H4 receptor [4] = target: T1, Histamine H4 receptor; assay: Agonist activity at human histamine H4 receptor expressed in human SK-N-MC cells assessed as effect on forskolin-induced cAMP accumulation after 6 hrs relative to histamine; format: functional, cell-based
Procedure, shortened: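 SK-N-MC cells expressing human H4 receptor with a cAMP-responsive-element β-galactosidase reporter. Compound incubated 10 min at room temperature, then forskolin (5 µM final), then 6 h at 37 °C. Cells frozen overnight at -40 °C, lysed in phosphate buffer pH 8, chlorophenolred β-D-galactopyranoside substrate added, absorbance read at 570 nm. α calculated relative to histamine (full agonist) set as 1.0.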

Structure (SMILES)	Ki (Histamine H4 receptor [1]) [nM]	EC50 (Histamine H4 receptor [2]) [nM]	Kb (Histamine H4 receptor [3]) [nM]	Alpha max (Histamine H4 receptor [4])
CN1CCN(c2cc(N)nc(N3CCCC3)c2)CC1	100	> 10000	20	–
CN[C@@H]1CCN(c2cc(N)nc(N(C)C(C)C)n2)C1	140	–	–	–
Nc1nc(N2CCCC2)cc(N2CC3CCCNC3C2)n1 (racemic)	40	–	–	–
CN[C@H]1CCN(c2cc(N3CCCC3)nc(N)n2)C1	83	–	–	–
CC(C)Nc1nc(N)cc(N2CCN(C)CC2)n1	162	–	–	–
CN[C@@H]1CCN(c2cc(N)nc(N3CCCC3)n2)C1	127	–	–	–
CN1CCN(c2cc(N)nc(NCc3ccccc3)c2)CC1	148	–	–	–
CN[C@@H]1CCN(c2cc(N)nc(NCCO)n2)C1	255	–	–	–
CC(C)N(C)c1cc(N2CCN(C)CC2)nc(N)n1	24	> 10000	–	–
CC(C)CNc1cc(N2CCN(C)CC2)cc(N)n1	2	50	–	0.51
CC(C)CNc1nc(N)cc(N2CCN(C)CC2)n1	15	86	–	0.71
CN1CCN(c2cc(N)nc(N3CCCC3)n2)CC1	132	–	–	–
CN1CCN(c2cc(N)nc(NCc3ccccc3)n2)CC1	1080	–	–	–
CC(C)N(C)c1cc(N2CCN(C)CC2)cc(N)n1	189	–	–	–
CC(C)CNc1cc(N2CCN(C)CC2)nc(N)n1	2	> 10000	1.26	–
CC(C)Nc1cc(N2CCN(C)CC2)nc(N)n1	3	12	–	0.57
CC(C)N(C)c1nc(N)cc(N2CCN(C)CC2)n1	853	–	–	–
CN1CCN(c2cc(N)nc(NCCO)n2)CC1	1160	–	–	–
CN[C@@H]1CCN(c2cc(N)nc(N3CCCC3)c2)C1	77	> 10000	15.8	–
CC(C)Nc1cc(N2CCN(C)CC2)cc(N)n1	28	533	–	0.6

Further lines, with some results ahead:

Ki (Histamine H4 receptor [1]) [nM]	EC50 (Histamine H4 receptor [2]) [nM]	Kb (Histamine H4 receptor [3]) [nM]	Structure (SMILES)	Alpha max (Histamine H4 receptor [4])
58	–	–	CN[C@@H]1CCN(c2cc(NCc3ccccc3)nc(N)n2)C1	–
3	> 10000	10	CN[C@@H]1CCN(c2cc(NC(C)C)nc(N)n2)C1	–
51	–	–	CN[C@@H]1CCN(c2cc(N(C)C(C)C)nc(N)n2)C1	–
36	> 10000	7.94	CN[C@@H]1CCN(c2cc(N3CCCC3)nc(N)n2)C1	–
9	> 10000	0.398	CN[C@@H]1CCN(c2cc(NC3CCCC3)nc(N)n2)C1	–
8	> 10000	–	Nc1nc(N2CCCC2)cc(N2CCNCC2)n1	–
1	101	–	CN1CCN(c2cc(NC3CCCC3)nc(N)n2)CC1	0.46
50	–	–	CN[C@@H]1CCN(c2cc(N)nc(NCc3ccccc3)c2)C1	–
6	> 10000	2	CN1CCN(c2cc(N3CCCC3)nc(N)n2)CC1	–
44	–	–	CN[C@@H]1CCN(c2cc(NCCO)nc(N)n2)C1	–
6	> 10000	12.6	CN[C@@H]1CCN(c2cc(N)nc(NC(C)C)n2)C1	–
3	11	–	CN1CCN(c2cc(N)nc(NC3CCCC3)c2)CC1	0.73
1	> 10000	1.58	CN[C@@H]1CCN(c2cc(N)nc(NCC(C)C)n2)C1	–
10	16	–	CN1CCN(c2cc(N)nc(NC3CCCC3)n2)CC1	0.63
3	> 10000	1.58	CN[C@@H]1CCN(c2cc(N)nc(NC(C)C)c2)C1	–
0.2	> 10000	1.58	CN[C@@H]1CCN(c2cc(N)nc(NCC(C)C)c2)C1	–
20	–	–	CN1CCN(c2cc(NCc3ccccc3)nc(N)n2)CC1	–
6	> 10000	12.6	CN[C@@H]1CCN(c2cc(N)nc(NC3CCCC3)n2)C1	–
69	–	–	CN[C@@H]1CCN(c2cc(N)nc(NCc3ccccc3)n2)C1	–
0.3	–	–	CN1CCN(c2cc(N)nc(NCC(C)(C)C)c2)CC1	–
29	–	–	CN[C@@H]1CCN(c2cc(N)nc(N(C)C(C)C)c2)C1	–
25	–	–	CN1CCN(c2cc(NCCO)nc(N)n2)CC1	–
0.04	–	–	CN[C@@H]1CCN(c2cc(N)nc(NCC(C)(C)C)c2)C1	–
64	–	–	Nc1nc(N2CCCC2)cc(N2CC[C@@H](N)C2)n1	–
0.9	> 10000	–	CN[C@@H]1CCN(c2cc(N)nc(NC3CCCC3)c2)C1	–
